A short description of series [1]: Stability in human serum assessed as degradation after 3 hrs by HPLC analysis. In kind it is ADME, cell-free. The settings on record: read-out: Drug degradation. The method, boiled down: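 Peptide DMSO stock (5 mg/mL) added to 25 mM HEPES pH 7.6 with human serum (1 mL buffer + 250 μL serum) at 37 °C; followed 24 h. Aliquots withdrawn at fixed intervals, quenched in absolute ethanol, 15 min on ice, centrifuged; supernatant analysed by HPLC and HPLC-MS. Peptide/buffer/ethanol samples run in parallel.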

Series [2] can be described thus: Stability in human serum assessed as degradation after 24 hrs by HPLC analysis. Format: ADME, cell-free. The settings on record: read-out: Drug degradation. The method in brief:
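Peptide stock in DMSO (5 mg/mL), 20 μL added to 1 mL 25 mM HEPES pH 7.6 plus 250 μL human serum at 37 °C; aliquots taken over 24 h, quenched in ethanol on ice, centrifuged, supernatant analysed by HPLC and HPLC-MS; peptide-buffer-ethanol controls run in parallel.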

For series [3], the species on record is Homo sapiens. Put plainly: Activation of human His-tagged SHP2 D61H mutant expressed in Escherichia coli (DE3) Rosetta2 competent cells using p-nitrophenyl phosphate as substrate at 10 uM measured after 30 mins. The method, boiled down:
(§1)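 Recombinant full-length SHP2 (wild type or mutant), His-tagged, Ni-NTA then anion-exchange and gel-filtration purified; 20 pmol in 200 μL buffer with 20 mM p-nitrophenyl phosphate, basal or stimulated with bisphosphorylated BTAM peptide; 30 min at 30 °C; phosphate release read at 405 nm; three replicates.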

Series [4] in a line: Stability in DMEM buffer after 3 days by HPLC analysis. The settings on record: 72 h, time 3 day. Format: physicochemical. The method in brief: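 Same set-up as serum test but in DMEM, followed 72 h at 37 °C; monitored by HPLC with 5–50% B over 20 min.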
For series [5], the species on record is Homo sapiens. Put plainly: Activation of human His-tagged SHP2 E76V mutant expressed in Escherichia coli (DE3) Rosetta2 competent cells using p-nitrophenyl phosphate as substrate at 10 uM measured after 30 mins. The method, boiled down: as §1
For series [6], the species on record is Danio rerio. As to the kind of experiment: Improvement in survival of wild type Shp2a-injected Zebrafish embryos at 3 uM after 11 hrs post fertilization by stereomicroscopic analysis. Format: functional, organism-based. The settings on record: Embryo. The method, boiled down: (§2)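 One-cell zebrafish embryos microinjected (~1 nL) with 120 ng/μL mRNA for GFP-2A-Shp2-D61G or wild-type Shp2, with or without peptide at final 0.3, 3 or 5 μM (assuming ~500 nL embryo volume); GFP-expressing embryos selected, imaged laterally at 11 hpf by stereomicroscope; ovality as long/short axis ratio; survival followed through development; non-injected embryos as control.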

The test system of series [7] is T1, Tyrosine-protein phosphatase non-receptor type 11 (Homo sapiens), Q06124 [E76K].
T1 sequence (whole entry): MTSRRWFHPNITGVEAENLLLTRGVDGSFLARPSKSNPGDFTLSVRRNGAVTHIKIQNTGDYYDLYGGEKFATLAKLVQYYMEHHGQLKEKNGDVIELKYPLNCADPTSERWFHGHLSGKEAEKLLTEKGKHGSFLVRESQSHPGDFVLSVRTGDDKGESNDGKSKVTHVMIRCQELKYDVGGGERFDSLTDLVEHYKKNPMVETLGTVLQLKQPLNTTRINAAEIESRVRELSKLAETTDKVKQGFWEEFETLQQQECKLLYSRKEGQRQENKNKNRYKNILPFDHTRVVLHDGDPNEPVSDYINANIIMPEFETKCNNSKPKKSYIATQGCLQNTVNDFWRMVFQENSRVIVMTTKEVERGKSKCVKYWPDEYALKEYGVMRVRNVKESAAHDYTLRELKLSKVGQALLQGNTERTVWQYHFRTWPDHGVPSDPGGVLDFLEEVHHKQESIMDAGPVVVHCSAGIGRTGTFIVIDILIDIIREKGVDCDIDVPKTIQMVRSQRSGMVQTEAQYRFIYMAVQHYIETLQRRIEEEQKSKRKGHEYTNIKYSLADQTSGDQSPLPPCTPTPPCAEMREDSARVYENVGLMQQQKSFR
Put plainly: Activation of human His-tagged SHP2 E76K mutant expressed in Escherichia coli (DE3) Rosetta2 competent cells using p-nitrophenyl phosphate as substrate at 10 uM measured after 30 mins. The method in brief: as §1

Series [8] is filed under the species Danio rerio. As to the kind of experiment: Improvement in survival of Shp2a-D61G-injected Zebrafish embryos at 0.3 to 5 uM after 11 hrs post fertilization by stereomicroscopic analysis. In kind it is functional, organism-based. The settings on record: Embryo, dose 0.3-5 µM. The method in brief:
as §2

For series [9], the species on record is Danio rerio. Put plainly: Induction of phenotypic defect in Zebrafish injected with wild type Shp2a at 3 uM measured after 11 hrs post fertilization by stereomicroscopic analysis. Format: organism-based. Particulars: in vivo. The method in brief:
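Wild-type Shp2 mRNA (120 ng/μL) co-injected with peptide at final 3 μM into one-cell zebrafish embryos; GFP-positive embryos imaged laterally at 11 hpf by stereomicroscope; shape scored as long/short axis ratio.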

For series [10], the species on record is Homo sapiens. As to the kind of experiment: Activation of human His-tagged SHP2 F71I mutant expressed in Escherichia coli (DE3) Rosetta2 competent cells using p-nitrophenyl phosphate as substrate at 10 uM measured after 30 mins. The method in brief:
as §1

Series [11] is filed under the species Danio rerio. Put plainly: Reversal of Shp2a-D61G-induced phenotypic defect in Zebrafish at 5 uM by stereomicroscopic analysis. In kind it is functional, organism-based. The method in brief: as §2
Series [12] is filed under the species Homo sapiens. Put plainly: Activation of human His-tagged SHP2 A27S mutant expressed in Escherichia coli (DE3) Rosetta2 competent cells using p-nitrophenyl phosphate as substrate at 10 uM measured after 30 mins. The method in brief:
as §1

Series [13] is filed under the species Danio rerio. Put plainly: Reversal of Shp2a-D61G-induced gastrulation defect in Zebrafish assessed as reduction in major/minor axis ratios by stereomicroscopic analysis. In kind it is functional, organism-based. Particulars: dose 0.3-5 µM. The method in brief: as §2

Activity calls are given as the source filed them. No cut-off for these calls is given here. Where a SMILES comes first, the peptide text is derived from it.

On to `CC[C@H](C)[C@H](NC(=O)[C@H](C)NC(=O)[C@H](CCCCN)NC(=O)CNC(=O)[C@H](Cc1ccc(O)cc1)NC(=O)[C@H](Cc1ccc(O)cc1)NC(=O)[C@H](CCCCN)NC(=O)[C@H](Cc1ccccc1)NC(=O)[C@@H](N)Cc1c[nH]c2ccccc12)C(=O)N[C@@H](Cc1ccc(O)cc1)C(=O)O` (H-WFKYYGKAIY-OH), for which the metabolised at 3 h in [1] stood at 100%.

As for `CC[C@H](C)[C@H](NC(=O)[C@H](Cc1ccc(OP(=O)(O)O)cc1)NC(=O)[C@H](CC(N)=O)NC(=O)[C@H](CC(C)C)NC(C)=O)C(=O)N[C@@H](CC(=O)O)C(=O)N[C@@H](CC(C)C)C(=O)N[C@@H](CC(=O)O)C(=O)N[C@@H](Cc1c[nH]c2ccccc12)C(N)=O`, the metabolised at 24 h in series [2] was less than 50%.

For `CC[C@H](C)[C@H](NC(=O)[C@H](Cc1ccc(C(F)(F)P(=O)(O)O)cc1)NC(=O)[C@H](CC(N)=O)NC(=O)[C@H](CC(C)C)NC(=O)CNC(C)=O)C(=O)N[C@@H](CC(=O)O)C(=O)N[C@@H](CC(C)C)C(=O)N[C@@H](CC(=O)O)C(=O)N[C@@H](Cc1c[nH]c2ccccc12)C(N)=O`, the metabolised at 24 h in series [2] is less than 50%. Besides, the outcome (in the series filed under Homo sapiens [3]; in the series filed under Homo sapiens [5]; in the series filed under Danio rerio [6]; in series [7]; in the series listed under Homo sapiens [10]; in the series listed under Homo sapiens [12]) was inactive. Further, the Stability entry in [4] is listed as “Stable”. Further, the results for the Activity entry in the series filed under Danio rerio [8], in the series filed under Danio rerio [9] and in the series filed under Danio rerio [13] were “Dose-Dependent Effect”, “Non-Toxic” and “Dose-Dependent Effect”, respectively. The result in the series listed under Danio rerio [11] was Active.

These data come from ChEMBL document CHEMBL5029176, “Targeting Oncogenic Src Homology 2 Domain-Containing Phosphatase 2 (SHP2) by Inhibiting Its Protein-Protein Interactions” (J Med Chem, 2021).
